# Screening data as filed in PubChem BioAssay.
# Rows were chosen to be rich in hits. Some 2.4% of all compounds tested hit in one or more screens of this group.
# LGR2 antag = inhibitors of bursicon-induced Drosophila LGR2 receptor cAMP signaling; HEK293 LGR2, CRE-luciferase, bursicon-stimulated, 4 h; inhibition, % at 9.99 µM; 380,000 tested, 0.35% active; AID 720647;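 active means drop in luminescence signal, shown as inhibition above about 50% in the replicate tests, limit read from the data, passing the limit was not always enough; inconclusive means probably only some replicates passing the limit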;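 further: agonist challenge used bursicon conditioned medium at about half maximal strength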
# E-sel inducer = induces E-selectin expression in human endothelial cells. P16581. HUVEC E-selectin immunofluorescence imaging; normalized: neutral wells 0, TNF-alpha wells 100. activation, % at 7.58 µM. 260,000 tested, 0.37% active. AID 686992;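 active means mean E-selectin-positive cell signal at least 10% of the positive control, reached in at least 60% of replicates, without over 20% cell loss; inconclusive means no rule given, readout overlaps actives, possibly toxicity-flagged; inactive means the rest, including those meeting only one limit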
# Target sequence (P16581 whole entry, looked up): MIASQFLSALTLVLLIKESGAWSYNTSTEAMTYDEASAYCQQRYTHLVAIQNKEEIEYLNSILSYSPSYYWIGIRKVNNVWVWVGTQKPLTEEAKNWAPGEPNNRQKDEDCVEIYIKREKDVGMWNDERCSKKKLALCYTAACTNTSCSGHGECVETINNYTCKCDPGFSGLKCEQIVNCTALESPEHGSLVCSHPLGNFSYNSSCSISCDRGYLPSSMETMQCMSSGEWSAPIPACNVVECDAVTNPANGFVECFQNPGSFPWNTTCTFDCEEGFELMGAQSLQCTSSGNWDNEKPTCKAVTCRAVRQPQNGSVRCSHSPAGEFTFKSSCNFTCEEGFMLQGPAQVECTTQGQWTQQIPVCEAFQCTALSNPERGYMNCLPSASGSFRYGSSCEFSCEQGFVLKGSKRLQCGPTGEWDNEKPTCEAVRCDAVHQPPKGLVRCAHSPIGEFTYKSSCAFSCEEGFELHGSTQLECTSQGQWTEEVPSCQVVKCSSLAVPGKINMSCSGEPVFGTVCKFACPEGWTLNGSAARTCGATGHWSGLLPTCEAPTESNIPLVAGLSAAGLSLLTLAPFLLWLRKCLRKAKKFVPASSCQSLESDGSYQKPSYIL
#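 System: HUVEC / Compound: single concentration / Signal: immunofluorescence imaging / Read-out: percent E-selectin-positive cells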
# EWS-Fli inh = inhibitors of EWS/Fli oncoprotein transcriptional activity; A673 NR0B1-luciferase reporter, viability-normalised; inhibition, % at 12.6 µM; 350,000 tested, 0.67% active; AID 651661;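 active means mean inhibition of at least 50% after viability correction, with every replicate also passing that limit; inconclusive means mean reaches 50% but only one of two replicates passes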;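 further: firefly luciferase signal divided by Alamar Blue viability fluorescence both relative to DMSO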
# Ecoli rRNA inh = selective bacterial rRNA inhibition in E. coli | AID 720706 | GFP signal change (wild-type ribosome), % (concentration not given with the values) | E. coli WT GFP vs humanized-ribosome RFP mutants, fluorescence, 24 h; active compounds read low; DMSO median 0, no signal -100 | 350,000 tested, 1.6% active;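 active means significant combined selectivity score with lowered wild-type GFP, culture density cut under 30%, mutant RFP and density less affected; inactive means any of these conditions unmet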
# The depositor's hits bear a star; ? = inconclusive; / = no result shown; ! = not confirmed by another sample.
SMILES,LGR2 antag,E-sel inducer,EWS-Fli inh,Ecoli rRNA inh
O=C(NCc1nnc(SCc2ccccc2)n1-c1ccc(F)cc1)C12CC3CC(CC(C3)C1)C2,6,0,12,-52
Cc1cc(C(=O)COC(=O)C2=NN(c3ccccc3)C(=O)CC2)c(C)n1CC(F)(F)F,-8,/,5,-4
COc1cc(OC)c(OC)cc1CN1CCCC(C(=O)c2sccc2C)C1 (stereo unspecified),-1,0,7,-3
COc1ccc(-c2nc(C)ncc2-c2ccccc2)c(O)c1,-3,/,1,-28*
O=C(O)c1ccc(-c2nc(-c3ccccc3)cs2)cc1,-73,/,-48,-20*
C[C@@H](NC(=O)C[C@H]1CC[C@@H]2[C@H](COC[C@H](O)CN2C)O1)c1ccccc1,4,0,-3,-4
COc1ccc(S(=O)(=O)Nc2cccc3c2O[C@@H](CN(C)C(=O)NC2CCCCC2)[C@@H](C)CN([C@H](C)CO)C3=O)cc1,8,0,3,-2
O=C(N/N=C/c1cn(-c2ccccc2)nc1-c1cccnc1)c1ccc(F)cc1,14,6,-14,-25*
Cc1ccccc1NC1=CC(=O)CC(C)(C)C1,-27,/,/,/
CCCN(C)C[C@H]1Oc2cc(-c3cccc(F)c3)ccc2S(=O)(=O)N([C@H](C)CO)C[C@H]1C,4,0,-2,-1
COc1ccccc1NC(=O)C/C(N)=N/OCC(=O)Nc1cccc(Cl)c1,/,/,-3,/
COc1ccc(OC)c(-c2csc(NC(=O)COC(=O)C3(C)CC3(Cl)Cl)n2)c1 (stereo unspecified),5,/,-11,-21*
CC(C)NC(=O)N(C)C[C@@H]1Oc2c(NC(=O)c3ccc(-c4nccs4)cc3)cccc2C(=O)N([C@H](C)CO)C[C@H]1C,-8,91*,0,-2
COc1ccc(C(=O)NN(C)c2nc(C(F)(F)F)nc3ccccc23)cc1,-7,/,56*,7
Cc1cccc(C)c1NC(=O)C1c2ccccc2OCC(=O)N1Cc1ccc2c(c1)OCO2 (stereo unspecified),-10,0,3,-22*
C[C@H](CO)N1C[C@H](C)[C@H](CN(C)C(=O)Nc2ccccc2F)OCc2cn(nn2)CCCC1=O,6,0,6,-1
CC(C)NC(=O)N(C)C[C@H]1Oc2c(NC(=O)c3ccc(-c4nccs4)cc3)cccc2C(=O)N([C@@H](C)CO)C[C@H]1C,-13,65*!,1,-9
CCOc1ccc(/C=C(\C(=O)O)c2ccc(S(=O)(=O)N3CCOCC3)s2)cc1OC,0,/,/,/
CN(C)CCNc1oc(COc2ccc(-c3ccccc3)cc2)nc1C#N,-10,/,10,-36*
O=C(c1c[nH]c(C(=O)C(Cl)(Cl)Cl)c1)c1ccc(F)cc1F,-2,/,15,-2
CC(C)NC(=O)N1Cc2cc(C(=O)NC3CCCCC3)nc(-c3cccc(-c4cccnc4)c3)c2[C@@H]1CCO,-26,0,14,-40*!
Nc1ccc(/C=C/C(=O)c2cccs2)cc1,-75,0,-74,-13
c1ccc(CSc2nnc(-c3ccco3)o2)cc1,-47,0,-90,6
Cc1ccc(C23CC4CC(CC(C(=O)N(C)C)(C4)C2)C3)cc1,2,/,5,-12
O=C(N[C@H]1CC[C@@H](CCn2cc(C3(O)CCCC3)nn2)O[C@@H]1CO)C1CCCC1,-15,0,-1,0
SMILES,LGR2 antag,E-sel inducer,EWS-Fli inh,Ecoli rRNA inh
Cc1ccc(C(=O)OCc2nnc(-c3ccc(Br)cc3)o2)cc1,-2,2,-4,-16*
CCN(CC)CC(=O)Nc1sc(C)c(C)c1C(=O)c1ccc(C)cc1,18,2,14,-24*
Cc1oc(-c2cccs2)nc1CN1CC[C@@](O)(c2ccccc2)[C@H]2CCCC[C@@H]21,11,/,/,/
C[C@H](CO)N1C[C@H](C)[C@H](CN(C)S(=O)(=O)c2ccc(F)cc2)Oc2ncc(C#Cc3ccccc3)cc2C1=O,11,0,19,2
CC(C)N(CCc1ccncc1)C(=S)Nc1cccc(Cl)c1,-20,/,7,-17*
CC(C)N=c1scc(-c2cccs2)n1/N=C/c1ccc(O)c(O)c1O,-37,/,/,/
C[C@@H]1CN([C@H](C)CO)C(=O)Cc2cc(NS(=O)(=O)c3ccc(F)cc3)ccc2O[C@H]1CN(C)S(=O)(=O)c1ccc(Cl)cc1,7,29*,-5,1
Cn1ncc(Br)c1C(=O)NC1C2CC3CC(C2)CC1C3 (stereo unspecified),4,-3,4,-30*
CCCNC(=O)c1cc2c(c(-c3cccc(-c4ccc(C#N)cc4)c3)n1)[C@H](CCO)N(C(=O)CC)C2,-7,0,/,-6
COc1ccccc1S(=O)(=O)N1[C@@H]2CNC[C@H]1C2c1ccc(-c2ccccc2)cc1 (stereo partly specified),6,1,7,1
CCn1nnc(NC(=O)c2ccc([N+](=O)[O-])o2)n1,20,/,8,-23*
CC(C)Oc1ccc(C(CC(=O)O)NC(=O)Cc2ccc(Cl)cc2)cc1 (stereo unspecified),4,0,4,10
COc1ccc(/C=N/Nc2nc(NCc3ccco3)nc(Nc3ccc(OC)cc3)n2)cc1,1,13,12,-6
O=[N+]([O-])c1ccc2c(c1)/C(=N\O)c1ccccc1-2,7,0,-28,-28*
O=C(CCCSc1nc2ccccc2[nH]1)NC(c1ccccc1)c1ccccc1,-7,/,13,-40*
COc1ccc2[nH]c3c(=O)n4c(nc3c2c1)SCCC4,14,/,-11,-28*
COc1ccc(S(=O)(=O)N(C)CC(=O)NCCc2ccccc2)cc1OC,-4,0,8,7
N#CC1=C(Nc2ccccc2Cl)SC(c2ccccc2O)NC1=O (stereo unspecified),-3,/,-4,-27*
Cc1sc2ncnc(N3CCCCC3)c2c1C,2,/,12,-49
COc1ccc(C#Cc2ccc([C@@H]3[C@H](CO)N4CCCCN(C(=O)Nc5ccccc5)C[C@@H]34)cc2)cc1,-13,-1,70*,-60
O=C(N/N=C/c1cc(Br)c(O)c(Br)c1O)c1ccc2c(c1)OCCO2,-30,0,-51,-19*
CC(C)CC#Cc1ccc([C@@H]2[C@H](CO)N3C(=O)CN(C(=O)NC4CCCC4)C[C@@H]23)cc1,3,-1,6,-1
Cc1noc(C)c1NC(=O)N(C)C[C@H]1Oc2ccc(NC(=O)NC3CCCCC3)cc2C(=O)N([C@H](C)CO)C[C@H]1C,2,0,-2,-1
Cc1cccc(Nc2nc(N)c([N+](=O)[O-])c(N3CCOCC3)n2)c1,-11,/,7,-24*
CC(=O)Nc1ccc(S(=O)(=O)N2CCN(C(=O)C(=O)c3cccc(C(F)(F)F)c3)CC2)cc1,-8,0,-1,-13*
CO[C@H]1CN(C)C(=O)c2cc(NC(=O)c3nc4ccccc4s3)ccc2OC[C@H](C)N(Cc2cncnc2)C[C@@H]1C,-12,1,-12,1
C[C@@H]1CN([C@H](C)CO)C(=O)Cc2cc(NC(=O)Cc3ccccc3)ccc2O[C@H]1CN(C)S(C)(=O)=O,-8,68*,2,-1
COc1cc2c(c(OC)c1OC)-c1ccc(NC(=O)c3ccccc3)c(=O)cc1[C@@H](NC(C)=O)CC2,13,2,54*,5
C[C@@H]1CN([C@@H](C)CO)S(=O)(=O)c2ccc(Br)cc2O[C@@H]1CN(C)Cc1ccc2c(c1)OCO2,12,10,6,-34*!
COc1cc(/C=C/C(=O)OCC(=O)N2CCCc3ccccc32)ccc1OCC#N,-13,/,-2,-24*
